Screening data from PubChem BioAssay.
EBNA-1 inh = EBNA-1 DNA-binding inhibitors, primary screen, biochemical, fluorescence polarization. inhibition, % at 14.8 µM. 0.34% of 300,000 active. AID 1950, 2009; in the data active = inhibition above about 28%
ZTA counter = counter-screen for EBNA-1 inhibitors: inhibitors of Epstein-Barr virus ZTA. P03206. ZTA-DNA binding, fluorescence polarization. inhibition, % at 11 µM. 0.15% of 320,000 active. AID 2234; in the data active = inhibition above about 33%
Target sequence (P03206 whole entry, looked up): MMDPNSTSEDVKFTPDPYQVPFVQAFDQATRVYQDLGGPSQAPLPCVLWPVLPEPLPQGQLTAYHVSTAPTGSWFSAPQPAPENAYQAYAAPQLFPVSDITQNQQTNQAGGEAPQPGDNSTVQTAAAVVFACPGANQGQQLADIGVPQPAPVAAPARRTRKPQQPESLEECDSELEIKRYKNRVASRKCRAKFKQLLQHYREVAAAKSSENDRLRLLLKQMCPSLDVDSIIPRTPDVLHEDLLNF
HCV NS3 hel inh = inhibitors of HCV NS3 helicase, primary screen, biochemical, Cy5 molecular beacon fluorescence; Hepatitis C virus NS3 helicase; NS3 helicase DNA unwinding; inhibition, % at 10.9 µM; 0.56% of 290,000 active;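 active = inhibition above the mean of all tested compounds plus 3 SD, set per campaign, cut at about 35% in these data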;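 also: 0% = DMSO wells and 100% = thioflavine S control wells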
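Test system: hepatitis C virus NS3 helicase domain fragment enzyme. Also added: annealed dual-labelled DNA beacon duplex, ATP-started. Timing: 60 min unwinding reaction at 25 °C after ATP addition. Technique: Cy5 fluorescence. Measure: % inhibition of unwinding.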
DNA FID counter = compounds displacing fluorescent DNA intercalator, primary screen, artefact control for HCV NS3 helicase inhibitor project, biochemical, FID fluorescence; DNA fluorescent intercalator displacement; inhibition, % at 7.9 µM; 0.17% of 290,000 active; AID 1845, 2009; in the data active = inhibition above about 37%;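 also: 0% = vehicle and 100% = reference compound; higher means more ethidium bromide displaced from hairpin DNA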
FGF22 binding = binders of human FGF22 protein, primary screen, FGF22 synaptogenesis inhibitor project, biophysical, thermal shift, single point | Fibroblast growth factor 22 (Homo sapiens), Q9HCT0 | recombinant FGF22 thermal shift, SYPRO orange fluorescence; percent of sucrose octasulfate shift, DMSO zero | activity (Tm shift, normalised), % at 9.99 µM | 1.5% of 340,000 active;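 active = mean Tm shift, scaled 0 neutral to 100 positive control, at about 1.3% or above, every replicate too, limit read from the data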
Target sequence (Q9HCT0 whole entry, looked up): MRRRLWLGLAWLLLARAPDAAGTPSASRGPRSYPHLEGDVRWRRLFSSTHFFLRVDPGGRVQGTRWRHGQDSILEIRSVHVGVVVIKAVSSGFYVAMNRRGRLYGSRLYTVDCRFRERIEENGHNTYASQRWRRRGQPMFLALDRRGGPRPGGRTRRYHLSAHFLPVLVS
NR3A LBD binder = binders of NR3A ligand-binding domain, primary screen, biophysical, differential scanning fluorimetry, uHTS; NR3A LBD differential scanning fluorimetry, Tm shift; 0% = protein alone, 100% = glycine-bound protein; Glutamate receptor ionotropic, NMDA 3A (GRIN3A) ligand-binding domain; Tm shift relative to glycine control, % at 25 µM; AID 1259313, 2017; 2.5% of 340,000 active;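 active = melting temperature shift of at least 10% of the positive control shift, at one fixed dose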
EBNA-1 confirm = EBNA-1 DNA-binding inhibitors, retest, confirmation, biochemical, fluorescence polarization, triplicate; shares compounds with EBNA-1 inh; Recombinant EBNA-1 DBD, Cy5-DNA fluorescence polarization; inhibition, % at 14.8 µM; 35% of 830 active; AID 2292, 2010;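 active = mean inhibition across replicates above a set limit taken from the earlier primary screen, cut at about 28% in these data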;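 also: plate controls were EBNA-1 protein with DMSO for no effect and wells lacking EBNA-1 for full effect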
ZTA counter trip = EBV Zta DNA binding inhibitors, counter-screen for EBNA-1 inhibitor project, biochemical, fluorescence polarization, triplicate; shares compounds with EBNA-1 inh; inhibition, % at 11.1 µM; Zta-ZRE DNA binding, Cy5 fluorescence polarization; 830 tested, under 10 active;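 active = mean inhibition over triplicates above a set limit taken from the primary EBNA-1 screen, cut at about 37% in these data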;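 also: purified full length Zta protein with Cy5 labeled ZRE DNA probe; 0% = Zta with DMSO and 100% = wells lacking Zta protein; inhibitors lower polarization by freeing the labeled DNA probe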
* hit, by the source's call. Hits are enriched below; roughly 3.6% of the tested compounds scored in any of these assays.

`N#Cc1c2c(c(NCc3cccnc3)n3c1nc1ccccc13)CCC2` gave EBNA-1 inh 77.2*, ZTA counter 2.1, HCV NS3 hel inh 2.8, DNA FID counter -9.3, NR3A LBD binder 3.3, EBNA-1 confirm 31.2* and ZTA counter trip 4.2.
`O=C(N/N=C/c1ccc(O)cc1)c1nc(-c2ccccc2)n(-c2ccccc2)n1` gave EBNA-1 inh 30.8*, ZTA counter 1.0, HCV NS3 hel inh -7.3, DNA FID counter -23.3, NR3A LBD binder -1.0, EBNA-1 confirm 31.1* and ZTA counter trip -4.9.
For C[C@H]1CN([C@@H](C)CO)C(=O)c2cccc(NC(=O)CCCCCC(=O)Nc3ccccc3N)c2O[C@H]1CN(C)C(=O)Nc1ccc(C(F)(F)F)cc1 the results were FGF22 binding -0.5.
Cc1nn(CC(=O)NCc2cccc3ccccc23)c(=O)c2ccccc12 was read as EBNA-1 inh 31.1*, ZTA counter 1.0, HCV NS3 hel inh -3.6, DNA FID counter -0.2, NR3A LBD binder -1.1, EBNA-1 confirm 7.1 and ZTA counter trip -0.2.
`CCOc1ccc2nc3ccc4[nH]onc4c3c2c1` gave EBNA-1 inh 31.1*, ZTA counter 0.6, HCV NS3 hel inh -3.7, DNA FID counter 23.9, NR3A LBD binder 30.8*, EBNA-1 confirm 8.8 and ZTA counter trip -1.2.
`Cc1ccc2c(c1)N1C(=O)c3ccccc3C1C1=C(CC(C)(C)CC1=O)N2` (stereo not given) gave EBNA-1 inh 92.8*, ZTA counter 5.9, HCV NS3 hel inh -6.5, DNA FID counter -15.1, NR3A LBD binder 0.3, EBNA-1 confirm -10.7 and ZTA counter trip -4.8.
`COc1ccc(O)c(/C=N/NC(=O)CCC(=O)Nc2ccc(C)cc2)c1` gave EBNA-1 inh 49.7*, ZTA counter 10.4, HCV NS3 hel inh -28.1, DNA FID counter -11.1, FGF22 binding -0.1, NR3A LBD binder 1.9, EBNA-1 confirm -0.1 and ZTA counter trip 6.2.
For CCc1cc(C(=O)N/N=C/c2c(C)[nH]c3ccccc23)cs1 the results were EBNA-1 inh 6.2, ZTA counter -17.9, HCV NS3 hel inh 4.8, DNA FID counter 3.6 and NR3A LBD binder 1.7.
Screening N#Cc1c(-c2cccs2)cc(C2CC2)nc1SCC(N)=O returned EBNA-1 inh 36.0*, ZTA counter 0.0, HCV NS3 hel inh 0.3, DNA FID counter -10.2, NR3A LBD binder 3.4, EBNA-1 confirm 30.7* and ZTA counter trip 3.1.
For Cc1cccc(OCC(=O)N/N=C\C=C\c2ccc3c(c2)OCO3)c1C the results were EBNA-1 inh 58.7*, ZTA counter -6.8, HCV NS3 hel inh 1.6, DNA FID counter -6.2, NR3A LBD binder -10.8, EBNA-1 confirm 80.3* and ZTA counter trip -1.1.
`O=C(C[C@@H]1CC[C@@H](NC(=O)c2ccc3c(c2)OCO3)[C@@H](CO)O1)NCc1ccc(F)cc1` gave FGF22 binding 0.4.
For Cc1ccc(CN2CCN(Cc3cnc(N4CCOCC4)s3)CC2CCO)o1 (stereo not given) the results were EBNA-1 inh 12.1, ZTA counter -3.5, HCV NS3 hel inh -1.5, DNA FID counter -3.0, FGF22 binding 0.0 and NR3A LBD binder -1.0.
`C=CCn1c(SCC(=O)Nc2ccccc2F)nc2ccccc2c1=O` gave EBNA-1 inh 5.4, ZTA counter 1.5, HCV NS3 hel inh -2.2, DNA FID counter -17.8, FGF22 binding 0.1 and NR3A LBD binder -0.9.
Cc1ccc(-c2nc3ccccc3[nH]2)cc1NC(=O)c1sc2cc(Cl)ccc2c1Cl was read as EBNA-1 inh 92.4*, ZTA counter 8.2, HCV NS3 hel inh 1.1, DNA FID counter 3.6, NR3A LBD binder 0.2, EBNA-1 confirm 82.8* and ZTA counter trip 19.6.
For CCCC(=O)N1CC2(C1)CN(S(C)(=O)=O)[C@H](CO)c1c2c2ccc(OC)cc2n1C the results were FGF22 binding 0.1.
For Cc1ccc(NC(=O)CN2C(=O)N/C(=C/c3cccn3-c3ccc(C(=O)O)cc3)C2=O)cc1 the results were EBNA-1 inh 37.1*, ZTA counter 23.0, HCV NS3 hel inh 33.5, DNA FID counter -15.2, NR3A LBD binder -2.1, EBNA-1 confirm 16.4 and ZTA counter trip 40.0*.
COCc1cn(CC[C@H]2CC[C@@H](NC(=O)CCN3CCCCC3)[C@@H](CO)O2)nn1 was read as FGF22 binding 0.2.
`COc1ccc(Cl)cc1NC(=O)CN1CCN(S(=O)(=O)c2ccc(F)cc2)CC1` gave EBNA-1 inh 44.4*, ZTA counter -21.5, HCV NS3 hel inh -1.1, DNA FID counter -34.2, FGF22 binding 0.0, NR3A LBD binder -2.2, EBNA-1 confirm 91.2* and ZTA counter trip 10.7.
For COc1cccc(C(=O)Nc2nc(-c3ccncc3)cs2)c1 the results were EBNA-1 inh -3.5, ZTA counter 20.6, HCV NS3 hel inh -58.1, DNA FID counter -17.0, FGF22 binding 0.0 and NR3A LBD binder -17.0.
COc1ccc(NCC(O)Cn2cnc3c2c(=O)n(C)c(=O)n3C)cc1 (stereo not given) was read as EBNA-1 inh 0.7, ZTA counter 0.4, HCV NS3 hel inh 12.9, DNA FID counter 3.4, FGF22 binding -0.3 and NR3A LBD binder -2.2.
CN(C)CC(=O)Nc1ccc2c(c1)[C@H]1C[C@@H](CC(=O)NCc3cccc(F)c3)O[C@H](CO)[C@H]1O2 was read as FGF22 binding -0.2.
Screening Cc1noc(C)c1S(=O)(=O)N(C)C[C@H]1OCCCC[C@@H](C)Oc2ccc(NC(=O)C3CCCCC3)cc2C(=O)N([C@@H](C)CO)C[C@H]1C returned FGF22 binding 0.9.
`COc1ccc(OC)c(NC(=O)/C=C/c2ccccc2[N+](=O)[O-])c1` gave EBNA-1 inh 1.7, ZTA counter 2.0, HCV NS3 hel inh -3.2, DNA FID counter -3.4 and NR3A LBD binder -0.1.
`Cc1ccc(S(=O)(=O)N(C)C[C@H]2Oc3ccc(NC(=O)Nc4ccc5c(c4)OCO5)cc3C(=O)N([C@H](C)CO)C[C@H]2C)cc1` gave FGF22 binding -0.6.
O=C(Cn1cnc2ccccc2c1=O)Nc1nc2ccccc2s1 was read as EBNA-1 inh 45.2*, ZTA counter 5.3, HCV NS3 hel inh 2.0, DNA FID counter 2.8, FGF22 binding 0.1, NR3A LBD binder 1.9, EBNA-1 confirm 54.8* and ZTA counter trip 1.6.
